The EternaBench riboswitch data

Tested on: MS2 coat protein
Experiment: apparent Kd, MS2 coat protein; higher = weaker binding; RNA-MaP array; FMN 200 µM where present
Method in brief: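 Apparent Kd: the median of filtered binding-curve fits from single clusters. Designs were transcribed on Illumina sequencing-chip clusters by stalled E. coli RNA polymerase and titrated with SNAP-549-labelled MS2 coat protein from 0.7 or 1.5 nM, doubling to 3 µM, in 100 mM Tris-HCl pH 7.5, 80 mM KCl, 4 mM MgCl2, BSA, DTT, yeast tRNA and Tween-20. Each series ran without and then with constant ligand, and green signal was normalised to red-channel RNA signal and control-cluster median Fmax.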

[1] = designed as: OFF switch for flavin mononucleotide, no ligand
[2] = ligand present: flavin mononucleotide, designed as: OFF switch for flavin mononucleotide
[3] = designed as: ON switch for flavin mononucleotide, no ligand
[4] = ligand present: flavin mononucleotide, designed as: ON switch for flavin mononucleotide

| Sequence | apparent Kd [1] | apparent Kd [2] | apparent Kd [3] | apparent Kd [4] |
| --- | --- | --- | --- | --- |
| UAUAAGUCUCAUGUAACAUGAGGAUCACCCAUGUCAUAUUGUAGAAGGAUGAUAUUAUGUAUAUCAUAGGAUAUACUAUAAGAU | 21.2 nM | 23.3 nM | – | – |
| GCGAUUAAGUAGAAGGUACAAUAUAUAUCAUUGUAAGGAUAUACUUACAUGAGGAUCACCCAUGUUAAAGGAUAUAAUAAUCGC | – | – | 9.08 nM | 8.98 nM |
| CCUCCCUGAGGAUAUCCACCCUCAUACAUGAGGAUCACCCAUGUUCAACCCUGGGUUCCCGGAGAAGGCAGUUUUC | 97.2 nM | 102 nM | – | – |
| CGAUUGACGUAGAAGGGACUUAAGGGACAAAGCAUGCGAACGGACGGACAUGAGGAUCACCCAUGUCAGGAUAUACGUUCAUUU | 5.27 nM | 6 nM | – | – |
| ACGUUCAAAGGAUAUACAUGAGGAUCACCCAUGUCCGUCAUGCAAGCGACGGUUUGCUGUAGAAGGUUGAACGC | 22.4 nM | 114 nM | – | – |
| AAAGAAAAACUAGAGGAUAUCCGAGUGGUAACAUGAGGAUCACCCAUGUGAUGAAAGGAACAUGAGGAGAAGGCUAGAAGAAAAA | – | – | 21.7 nM | 8.11 nM |
| GCGGGCCGCGCAGGAUAUACAGGGUACAUGAGGAUCACCCAUGUCCUUGGUGAGAUCAUUUGCCCGUAGAAGGGCGAGGGUCGG | 44.3 nM | 114 nM | – | – |
| GCACUGGAUGUAGGAUAUCAGGACGAUAAGUCCUGAGAAGGACAUGAGGAUCACCCAUGUAAACUCUAACCAGUGCAUAAUAUA | 14 nM | 20.4 nM | – | – |
| GCGUUCUUGUAGAAGGUACUUUCAACAUCUUAUAAACGCUAGACACAUGAGGAUCACCCAUGUUGUAAGGAUAUACAUGAACGC | – | – | 11.3 nM | 10.9 nM |
| GUAGCUAUCGGAGGAUAUUCAUUAUACAUGAGGAUCACCCAUGUUAAAGUGGGAGAAGGCCGAUAGCUACAAGAGCGAAAGCUC | – | – | 35.8 nM | 8.13 nM |
| GAUAAACAUGAGGAUCACCCAUGUGAGGAUAUGCGUACGUUGUCCGUAGGCGACGUGCGCAGAAGGCGCAAGGU | 99.4 nM | 216 nM | – | – |
| GACUCGCGCACAGGAUAUCCACGGAGCGGACGUGGAGAAGGGUGACAUGAGGAUCACCCAUGUACGUGAGUCUAGAUCACUUCC | – | – | 67.2 nM | 25 nM |
| GCGUAAAAGAUCCUAUUUAUCUACAUGAGGAUCACCCAUGUGCAGGAUAUGCUAUAUUUAAUAUAGCAGAAGGGCAAUAACCGC | 45.6 nM | 248 nM | – | – |
| GGUGCGUAUGUGAGGAUAUGCUGGUCCUUGGAUCAGCAGAAGGCACAUGAGGAUCACCCAUGUGGUGUCGUACC | 357 nM | 23.5 nM | – | – |
| GCUAAACAUGAGGAUCACCCAUGUACCGAUCACUAAGGAUAUGGGCGAAUAACGGCUCGGCCAGAAGGUAGAGAUG | – | – | 66.9 nM | 81.8 nM |
| UGUCGGUGCAGAGGAUAUUACAUGAGGAUCACCCAUGUAUGAACCAAUAGCUGGAAACAGCAAUGUAAGAAGGCUGCUCCGACA | 11.8 nM | 168 nM | – | – |
| GAAGUUAGAGGAUAUACAUGAGGAUCACCCAUGUGUGUUGUGAACAAUGUAUGUUUAUGUAGAAGGCUAACUUC | 79.4 nM | 241 nM | – | – |
| UUGGACGUCGUAGGAUAUGUAGGAUAUUCCUACAUGAGGAUCACCCAUGUUGACAUGGAAGAAGGACAGAAGGACCAUGUCCAU | – | – | 451 nM | 14.8 nM |
| GUAGAGUCAGGAUAUACGAGAUCGAAAGAUCUGUGAUCCAUACAUGAGGAUCACCCAUGUAGAAGGGACUCUAC | 33.7 nM | 364 nM | – | – |
| CUCAAACAUGAGGAUCACCCAUGUGUUGUCAUGGGAGGAUAUCUAAGUUCGUUGUAUUCGGGAGAAGGCCUAUGUC | – | – | 258 nM | 55.1 nM |
| AGGCAGCAAGGAUAUACAUAAUUCCUACAAGUCAGCAUAGGACAUGAGGAUCACCCAUGUAGAAGGUGCAAAGA | 24.1 nM | 46.3 nM | – | – |
| GCCGUAAGUGUGAGGAUAUACCUAUGGAUACAUAGGUAGAAGGCACAUGAGGAUCACCCAUGUCCUUAAUCGGC | 247 nM | 267 nM | – | – |
| CUAGCAUACCGAGGAUAUUCAUAUAAUAAAUAAACAUGAGGAUCACCCAUGUGGCGAAAGCCUAGGGAGAAGGCGGAAUGCUAA | – | – | 185 nM | 24.8 nM |
